Screening results: PubChem, Johns Hopkins Ion Channel Center
RGS4 block: inhibitors of human RGS4 | HEK293 M3R/RGS4 inducible, Fluo-4 calcium flux; active compounds read high; triggered by carbachol at its EC20 | 0.45% of 310,000 active | B-score at 10 µM;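 active = B-score, a plate-corrected calcium signal, over three deviations above library mean, with baseline fluorescence within five deviations of library mean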;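 also: RGS4 expression induced by doxycycline in cells with stable M3 receptor; B-score is computed from the integrated fluorescence ratio over baseline after carbachol; higher B-score means a larger calcium signal and so more RGS4 inhibition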
MrgX1 ag: agonists of human MrgX1 receptor; Q96LB2; MrgX1-HEK293 cells, Fluo-4 calcium fluorescence, agonist mode; active compounds read high; B-score at 10 µM; 0.44% of 310,000 active; AID 588627;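 active = calcium response B-score plate-corrected fluorescence ratio at least 3 library SD, with starting fluorescence B-score inside 5 SD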
Target sequence (Q96LB2 whole entry, looked up): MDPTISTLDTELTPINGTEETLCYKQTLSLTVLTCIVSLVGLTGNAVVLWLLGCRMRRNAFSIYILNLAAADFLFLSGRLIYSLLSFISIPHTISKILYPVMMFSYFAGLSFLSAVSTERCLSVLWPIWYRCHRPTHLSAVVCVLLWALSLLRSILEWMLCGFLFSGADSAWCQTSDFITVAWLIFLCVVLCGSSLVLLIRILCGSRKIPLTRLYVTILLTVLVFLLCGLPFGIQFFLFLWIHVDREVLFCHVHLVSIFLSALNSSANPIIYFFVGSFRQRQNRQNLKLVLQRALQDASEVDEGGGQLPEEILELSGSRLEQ
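Test system: Stable human MrgX1 HEK293 cell line | Schedule: Overnight plating before 1 h dye loading | Read-out basis: Baseline-normalised fluorescence change ratio, B-scored | Detection: Kinetic calcium dye fluorescence, Fluo-4 NW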
MrgX1 allo act: allosterically activates human MrgX1 receptor signaling; Q96LB2; MrgX1-HEK293, Fluo-4 calcium flux, FDSS; active compounds read high; B-score at 10 µM; 0.63% of 310,000 active;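 active = plate-corrected calcium response at least 3 library SD above typical, normal starting fluorescence, not activating the receptor alone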;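 also: compound read alongside a low EC10 to EC30 dose of BAM8-22 agonist; peak minus trough fluorescence over baseline measured at the second addition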
RGS4 act: RGS4 potentiation or activation; HEK293 M3R/inducible RGS4, carbachol calcium flux Fluo4; active compounds read low; B-score at 10 µM; 0.92% of 310,000 active; AID 463111;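 active = B-score of the integrated calcium signal more than 4 SD below the library mean, with starting fluorescence not abnormally high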;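 also: negative B-score means reduced calcium response which marks RGS4 activation or potentiation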
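Also added: carbachol at ECmax as muscarinic agonist stimulus; Assay system: HEK293 cells with stable M3R and inducible RGS4; Timing: overnight RGS4 induction, 30 min dye load 37 °C, 20 min compound RT; Measured by: Fluo4-AM (2 µM) calcium-flux fluorescence, kinetic read.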
MrgX1 antag: human MrgX1 receptor antagonism, primary screen. B-score at 10 µM. MRGX1-HEK293 calcium flux, Fluo-4, BAM8-22 antagonism; active compounds read low. AID 588676. 1.3% of 310,000 active. Q96LB2;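 active = calcium-response B-score plate-corrected more than 3 library SD below zero, starting fluorescence within 5 deviations, no agonist response on first addition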;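 also: peak minus trough fluorescence over baseline after final BAM8-22 challenge near maximal dose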
RGS4 activ val: confirmation of RGS4 activators; shares compounds with RGS4 act; HEK293 M3R/RGS4 inducible, carbachol calcium flux Fluo4; inhibition, % at 10 µM; 89% of 1,100 active; AID 602282;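 active = inhibition above 3 SD of the buffer control wells, cut at about 41% in these data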;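 also: signal is the integrated peak-minus-minimum Fluo4 fluorescence over baseline ratio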
RGS4 act ctr: activity in cells without induced RGS4 expression; shares compounds with RGS4 act; HEK293 M3R non-induced RGS4, Fluo4 calcium flux; after carbachol challenge at its EC90; inhibition, % at 10 µM; 82% of 1,100 active;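 active = inhibition exceeding 3 SD of buffer-only control wells, cut at about 26% in these data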;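 also: percent drop in integrated peak-minus-baseline over baseline Fluo4 ratio after carbachol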
Starred values were filed as active, the others as inactive; i = inactive; / = no result given. This is a sample that favours compounds with a hit; in the whole collection about 3.5% have one here.

SMILES	RGS4 block	MrgX1 ag	MrgX1 allo act	RGS4 act	MrgX1 antag	RGS4 activ val	RGS4 act ctr
CN1CCN(c2ncccc2S(=O)(=O)N2CCCCC2)CC1	i	i	i	-11.9*	i	90.0*	72.8*
C[C@H](NC(N)=O)C(=O)N1CCN(S(=O)(=O)c2ccc3ccccc3c2)CC1	i	i	i	i	i	/	/
Cc1ccc(NC(=O)CCn2c(=O)[nH]c3ccsc3c2=O)cc1F	i	i	i	i	i	/	/
O=C(N/N=C/c1c[nH]c2ccccc12)c1ccc2c(c1)OCCO2	i	i	i	i	i	/	/
COc1ccccc1CNC(=O)C(=O)NCC1OCCCN1S(=O)(=O)c1cccs1 (stereo not drawn)	i	i	i	i	i	/	/
COC(=O)c1cc2ccsc2n1Cc1cc(=O)n2ccccc2n1	i	i	i	-10*	i	89.5*	62.8*
CCC(C)[C@H](NC(=O)NC1CCCc2ccccc21)C(=O)OC (stereo partly drawn)	i	i	i	-8.34*	i	0.0	0.0
Clc1ccc(Nc2ccc(NCc3ccccc3)nn2)cc1	i	i	i	-7.57*	i	0.0	0.0
Cc1cc(O)c2/c(=N\N)c(-c3csc(C)n3)coc2c1	i	i	i	i	i	/	/
CC(C)Cn1c(N)c(C(=O)COC(=O)c2cc(C(F)(F)F)nc3ccccc23)c(=O)n(C)c1=O	/	i	i	/	i	/	/
COc1ccc(Cc2nnc(SCC(=O)Nc3ccc(N4CCOCC4)cc3)n2C)cc1	i	i	i	i	i	/	/
CCC1CCc2c([nH]c3ccccc3c2=O)O1 (stereo not drawn)	i	i	i	i	i	/	/
CN1C2CCC1CC(OC(c1ccccc1)c1ccccc1)C2 (stereo not drawn)	i	i	i	-8.84*	i	92.0*	91.3*
Cc1cccc(NC(=O)C2CCN(S(=O)(=O)c3c(C)c(C)cc(C)c3C)CC2)n1	i	i	i	-10.7*	i	89.5*	64.3*
CC(C(=O)NCC1(c2ccccc2)CCCC1)N1CCOCC1 (stereo not drawn)	i	i	i	i	i	/	/
Cc1cc(Br)ccc1OCCCCN1CCC(C)CC1	i	i	i	-8.48*	i	89.0*	64.3*
N#CCC(=O)N/N=C/c1c(-c2ccccc2)n(-c2ccccc2)c2ccccc12	i	i	i	-11.7*	i	85.5*	50.3*
Fc1cccc(-c2cc3nc4c(c(NCc5ccco5)n3n2)CCCC4)c1	i	i	i	-8.14*	i	86.0*	44.8*
O=C(CCN1C(=O)C2C3C=CC(C4CC34)C2C1=O)Oc1ccccc1 (stereo not drawn)	i	i	i	i	i	/	/
COc1cc(C(=O)OC2CSCC2NC(=O)c2ccccc2)cc(OC)c1OC (stereo not drawn)	i	i	i	i	i	/	/
CSC1=NCCN1C(=O)COc1ccc2ccccc2c1	i	i	i	-9.5*	i	0.0	0.0
CCOC(=O)c1ccc(NC(=O)c2nc[nH]c2C(=O)N2CCC(C)CC2)cc1	i	i	i	i	i	/	/
COCc1ccc(C(=O)N(C)C2CCCN(Cc3ccccc3F)C2)o1 (stereo not drawn)	i	i	i	-8.63*	i	56.5*	0.0
COCCn1c(C)cc(C(=O)COC(=O)/C=C/c2c(C)nn(C3CCS(=O)(=O)C3)c2Cl)c1C (stereo not drawn)	i	i	i	i	i	/	/
Cc1cc(N2CCCCC2)nc2ccccc12	i	i	i	i	i	/	/
CC(O/N=C/c1ccc(OC(F)F)cc1)C(=O)Nc1cccc(S(=O)(=O)N2CCOCC2)c1 (stereo not drawn)	i	i	i	i	i	/	/
